Assay outcomes (PubChem BioAssay)
Not all results are given here.
PGC1a Ac signal: compounds raising PGC1a acetylation signal, primary screen, PGC1a modulator project, cell-based, U2OS, AlphaScreen, signal-increasing mode. overnight. activation, % at 15.6 µM. hit rate 0.21% among 350,000;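 active = every replicate reaching activation of at least 50%, whatever the mean replicate activation; inconclusive = replicates that disagree or another doubt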;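 note: hits raise the AlphaScreen acetylation signal above neutral controls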
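System: flag-PGC1a/GCN5 U2OS cells / Input: 7000 cells/well / Compound: single test concentration per compound / Incubation: overnight compound treatment, 37 °C / Technique: AlphaScreen on lysates with anti-acetyl-lysine antibody, acceptor and donor beads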
Hep G6PC suppr: suppressors of forskolin-stimulated G6PC mRNA, dose response, PGC-1a acetylation activator project, cell-based, hepatocytes, RT-qPCR, cherry-picked samples; shares compounds with PGC1a Ac signal; primary mouse hepatocytes; G6PC suppression (normalized activity, % of positive control; higher = more suppression), % at 26 µM; 240 tested, under 10 active;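 active = dose curves showing G6PC suppression whose half-maximal dose is at most twice the top valid dose; inconclusive = flat curves with moderate negative activity, or unreliable fits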;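 note: G6PC expression relative to GAPDH housekeeping gene as delta delta Ct; 0% = median of neutral control wells and 100% = median of positive control wells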
PCK1 hep suppr: suppression of PCK1 mRNA in primary hepatocytes, dose response, PGC-1a acetylation activator project, cell-based, primary mouse hepatocytes, RT-qPCR, cherry-pick | 230 tested, under 10 active | shares compounds with PGC1a Ac signal | forskolin-stimulated | PCK1 expression decrease, unspecified at 26 µM;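 active = compounds lowering PCK1 expression whose fitted half-maximal concentration is at most twice the top tested dose; inconclusive = flat fit with moderate opposite-direction effect, or poor fit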;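 note: values are delta delta Ct of PCK1 relative to GAPDH; higher delta delta Ct means lower PCK1 expression so positive values indicate hits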
Hep PGC-1a down: suppression of PGC-1a mRNA in primary hepatocytes, dose response, PGC-1a acetylation activator project, cell-based, primary mouse hepatocytes, RT-qPCR, cherry-pick | shares compounds with PGC1a Ac signal | PGC-1a mRNA qPCR, forskolin; top dose 26 µM | max activity (PGC-1a expression decrease), % | 240 tested, under 10 active;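 active = compound lowering PGC-1a expression with fitted half-maximal concentration at most twice its top tested dose; inconclusive = flat curve with moderate opposite-direction effect, or poor fit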;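 note: 0% = neutral control wells median and 100% = positive control wells median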
Numbers without * were called inactive; i = inactive; ? = inconclusive; · = not tested or not shown; [ ] = remark or other dose.

SMILES | PGC1a Ac signal | Hep G6PC suppr | PCK1 hep suppr | Hep PGC-1a down
Cn1nnnc1SCC(=O)NCc1cccc(C(=O)O)c1 | -41 | · | · | ·
O=C(CSc1c(Cl)cccc1Cl)NC1CCCc2ccccc21 (stereo not given) | -43 | · | · | ·
CCOc1ccc(N2C(=O)CC(Cc3ccc(Br)cc3)C2=O)cc1 (stereo not given) | -71 | · | · | ·
CC(=O)c1cccc(N(C(=O)Cn2nnc3ccccc32)C(C(=O)NCc2ccccc2)c2ccccn2)c1 (stereo not given) | ? | -29 | -11 | -33
COc1cccc(NC(=O)N2CCN(c3cccc(C)c3)C(C)C2)c1 (stereo not given) | -45 | · | · | ·
Cc1ccc(NC(=O)CN2CCC(NC(=O)Cc3ccccc3)CC2)c(C)c1 | 141* | 23 | 14 | 38
CCCCN(CCCC)S(=O)(=O)c1ccc2oc(C(=O)N3CCOCC3)c(C)c2c1 | 102* | 11 | 5.3 | 48
C[C@H](CO)N1C[C@H](C)[C@H](CN(C)C(=O)NC2CCCCC2)Oc2cc(C#Cc3cccc(F)c3)ccc2S1(=O)=O | -48 | · | · | ·
NC(=O)C1CCCc2c1[nH]c1ccc(Cl)cc21 (stereo not given) | · | 1 | -3 | 11
O=S(=O)(NC12CC3CC(CC(C3)C1)C2)c1ccc(F)cc1 | 60* | -27 | 28 | 50
O=C(CN1CCC(n2c(=O)[nH]c3ccccc32)CC1)NCc1ccc(Cl)s1 | · | -14 | -6.3 | 15
Nc1cc2ccncc2c2ccccc12 | -42 | · | · | ·
C[C@@]12C(=O)OC(=O)[C@]1(C)C1CCC2O1 | -47 | · | · | ·
O=C(Cn1cnc2c(nnn2Cc2ccc(Cl)cc2)c1=O)c1ccccc1 | -50 | · | · | ·
CN(C)c1nc(SCCOC(=O)COc2ccc(Cl)cc2Cl)nc(N(C)C)n1 | -52 | · | · | ·
Brc1ccc2ncnc(NCc3ccccc3)c2c1 | -42 | · | · | ·
CCn1c(SCC(=O)Nc2ccc(NC(=O)c3ccco3)cc2)nnc1-c1cccs1 | 124* | 7 | -8.6 | 52
CC1CCN(C(=O)COC(=O)c2ccc(Br)o2)CC1 | -50 | · | · | ·
COc1ccc(-c2c(-c3cc(OC)cc(OC)c3)n(C)c3ccc(-c4cnc(N)nc4)cc23)cc1 | ? | 998 | 516 | 63
CCn1c(SC/C=C/c2ccccc2)nnc1-c1cccs1 | -50 | 109 | 59 | 154
CC[C@H](C)C1OC(=O)[C@@H](C)[C@@H](CC)NC(=O)[C@H](C)N(C)C(=O)C(C)(C)C(=O)C(C)NC(=O)[C@H](Cc2ccc(OC)cc2)N(C)C(=O)[C@H](C(C)C)N(C)C(=O)CNC(=O)[C@H](CC(C)C)N(C)C(=O)CNC1=O (stereo not given in full) | -74 | · | · | ·
C=C[C@H]1C(C(=O)OCC)=CC[C@@H](c2ccccc2)N1S(=O)(=O)c1ccc(C)cc1 | ? | -62 | ? | 57
C=CCNc1nc(Cl)nc(NCc2ccco2)n1 | -42 | · | · | ·
C[C@@H]1CCCCO[C@H](CN(C)Cc2ccc(Cl)c(Cl)c2)[C@H](C)CN([C@@H](C)CO)C(=O)c2cc(NC(=O)Nc3ccc(F)cc3)ccc2O1 | -43 | · | · | ·
C[C@H]1CN([C@@H](C)CO)S(=O)(=O)c2ccc(C#CCN(C)C)cc2O[C@@H]1CN(C)Cc1ccc2c(c1)OCO2 | ? | 304 | 132 | 45
SMILES | PGC1a Ac signal | Hep G6PC suppr | PCK1 hep suppr | Hep PGC-1a down
O=C(NCCCN1CCOCC1)c1ccccc1N1C(=O)[C@@H]2Cc3c([nH]c4ccccc34)C(c3ccccc3)N2C1=O (stereo not given in full) | 320* | 230 | 83 | 63
C[C@@H]1CN([C@@H](C)CO)C(=O)c2c(c3ccccc3n2C)-c2ccccc2CO[C@@H]1CN(C)C(=O)Nc1ccc(F)cc1 | ? | -2[23.5 µM] | 42[23.5 µM] | 32
CN(C)C(=O)C[C@H]1CC[C@@H](NC(=O)C2CCC2)[C@H](CO)O1 | -46 | · | · | ·
Cc1no[n+]([O-])c1COc1cccc(/C=N/Nc2nncn2N)c1 | -50 | · | · | ·
CC1=Nc2ccccc2N=C(NC(=O)CN2CCN(c3ccccc3)CC2)C1c1ccccc1 (stereo not given) | -86 | · | · | ·
CC(=O)c1ccc(N2CCN(C(=O)C(=O)c3c(C)[nH]c4ccccc34)CC2)cc1 | 66* | -37 | -14 | -14
O=C(CCCc1cccs1)NCCc1c[nH]c2ccccc12 | -42 | · | · | ·
C[C@@H]1CN([C@@H](C)CO)C(=O)c2cc(NC(=O)c3ccncc3)ccc2O[C@@H](C)CCCCO[C@@H]1CN(C)Cc1ccncc1 | -46 | · | · | ·
Cc1noc(C)c1S(=O)(=O)Nc1ccc2c(c1)C(=O)N([C@@H](C)CO)C[C@@H](C)[C@@H](CN(C)Cc1ccc3c(c1)OCO3)OCCCC[C@@H](C)O2 | -41 | 444 | 230 | ?
Brc1ccc(N/N=C(/N=Nc2nn[nH]n2)c2ccccc2)cc1 | -97 | · | · | ·
C[C@H]1CN([C@@H](C)CO)C(=O)c2cc(-c3cccc(C(=O)N(C)C)c3)cnc2O[C@@H]1CN(C)S(=O)(=O)c1ccc(F)cc1 | -21 | · | · | ·
CCCS(=O)(=O)Nc1cccc(-c2nc3cccnc3s2)c1 | ? | -45 | -27 | 35
CC(=O)ON=C1C=CC(=C(C#N)c2ccccc2)C=C1 | -41 | · | · | ·
COc1ccc2nc(C)cc(N/N=C/c3ccc(F)cc3)c2c1 | -94 | · | · | ·
O=C(Cc1ccccc1)Nc1ccc(NC(=O)c2cccs2)cc1 | 312* | 43 | 3.3 | 42
Cc1ccc(C)c(S(=O)(=O)N(C(=O)c2ccncc2)c2ccc(OC(=O)c3ccncc3)cc2)c1 | -44 | · | · | ·
COC(=O)[C@H](Cc1ccccc1)N(C)S(=O)(=O)c1cccc(S(=O)(=O)N(C)[C@@H](Cc2ccccc2)C(=O)OC)c1 | ? | -83 | · | ?
COc1ccc2c(c1)CCc1c(C(=O)NCCCn3ccnc3)noc1-2 | -41 | · | · | ·
CC(=O)Nc1ccc(NC(=O)c2cc(=O)c3ccccc3o2)cc1 | -42 | · | · | ·
Cc1cc(C)nc(NC(=S)Nc2ccccc2)n1 | -60 | · | · | ·
O=C(CC(CC(=O)c1ccc(Br)cc1)c1cccnc1)c1ccc(Br)cc1 | -50 | · | · | ·
CC(C)C#Cc1cnc2c(c1)C(=O)N([C@H](C)CO)C[C@H](C)[C@H](CN(C)C(=O)c1ccccn1)O2 | -45 | · | · | ·
Cc1ccc(-c2csnn2)cc1 | -51 | · | · | ·
C[C@@H]1CN([C@H](C)CO)C(=O)c2cc(C#CC(C)(C)O)cnc2O[C@H]1CN(C)C(=O)c1ccccc1F | -50 | · | · | ·
Cc1ccc(-c2nnc(Nc3ccc4c(c3)OCO4)c3ccccc23)cc1S(=O)(=O)NCCO | 94* | 44 | 113 | 63
SMILES | PGC1a Ac signal | Hep G6PC suppr | PCK1 hep suppr | Hep PGC-1a down
Cc1ccc(-n2c(O)c(C=NC3CCS(=O)(=O)C3)c3ccccc3c2=O)c(C)c1 (stereo not given) | -57 | · | · | ·
O=C(O)c1ccc2c(c1)OCCCO2 | -44 | · | · | ·
CC(=O)N1N=C(c2ccco2)CC1c1ccco1 (stereo not given) | -49 | · | · | ·
OCCNc1nc(N2CCCCC2)nc2ccccc12 | -67 | · | · | ·
CN(C)/C=N/c1nc2nccc(-c3ccccn3)n2n1 | -47 | · | · | ·
Cc1ccc2nc(SCC(=O)Nc3ccc(F)cc3)nc(=O)n2c1 | -76 | · | · | ·
O=C(NCc1ccco1)c1scc2c1OCCO2 | -50 | · | · | ·
O=C(CCn1nnc2ccccc21)Nc1nnc(Cc2ccccc2)s1 | 63* | -50 | · | ?
O=C(NCc1cccnc1)c1ccc(NC(=O)c2ccc(Br)cc2)cc1 | 84* | 368 | 254 | 117
